The results in this text go back to ChEMBL document CHEMBL6071158, “Design, synthesis, and in vitro biological evaluation of meta-sulfonamidobenzamide-based antibacterial LpxH inhibitors” (Eur J Med Chem, 2024).

In brackets after ≈: the same amount, converted by molar mass. A value given as a limit tells only on which side of the number the result lay.

T1 sequence (Q12809 whole entry): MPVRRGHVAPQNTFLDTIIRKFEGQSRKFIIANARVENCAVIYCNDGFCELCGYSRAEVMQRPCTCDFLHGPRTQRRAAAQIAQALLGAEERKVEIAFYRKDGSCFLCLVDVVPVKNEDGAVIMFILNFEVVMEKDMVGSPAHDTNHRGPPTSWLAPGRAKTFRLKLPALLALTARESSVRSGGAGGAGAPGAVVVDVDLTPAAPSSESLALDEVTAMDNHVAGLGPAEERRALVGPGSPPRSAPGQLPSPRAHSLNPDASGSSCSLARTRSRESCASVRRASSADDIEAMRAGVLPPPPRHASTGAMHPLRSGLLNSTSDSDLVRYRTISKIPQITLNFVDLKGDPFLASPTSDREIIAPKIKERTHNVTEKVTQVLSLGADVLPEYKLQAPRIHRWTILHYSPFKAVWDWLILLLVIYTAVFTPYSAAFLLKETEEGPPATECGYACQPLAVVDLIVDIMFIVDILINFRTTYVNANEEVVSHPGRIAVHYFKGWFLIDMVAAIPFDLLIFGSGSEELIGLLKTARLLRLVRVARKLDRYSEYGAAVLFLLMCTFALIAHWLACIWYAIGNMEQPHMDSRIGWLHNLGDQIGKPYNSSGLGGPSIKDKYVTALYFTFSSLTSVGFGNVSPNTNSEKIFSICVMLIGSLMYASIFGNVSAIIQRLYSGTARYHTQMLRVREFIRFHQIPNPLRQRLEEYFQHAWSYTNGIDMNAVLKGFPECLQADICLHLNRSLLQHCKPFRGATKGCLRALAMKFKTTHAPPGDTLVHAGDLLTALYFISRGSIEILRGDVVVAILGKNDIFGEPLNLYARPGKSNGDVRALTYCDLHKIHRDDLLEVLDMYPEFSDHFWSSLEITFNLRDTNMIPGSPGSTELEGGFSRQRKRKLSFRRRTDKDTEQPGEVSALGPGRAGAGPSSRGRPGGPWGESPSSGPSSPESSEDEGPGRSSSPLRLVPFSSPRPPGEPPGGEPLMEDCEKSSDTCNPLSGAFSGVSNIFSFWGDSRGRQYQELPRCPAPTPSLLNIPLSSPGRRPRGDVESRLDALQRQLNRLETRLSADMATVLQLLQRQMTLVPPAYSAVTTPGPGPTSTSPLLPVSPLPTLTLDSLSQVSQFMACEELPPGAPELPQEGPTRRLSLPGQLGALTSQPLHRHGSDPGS

One data set deals with Escherichia coli. Nature of the data set: Inhibition of Escherichia coli LpXH enzyme at 100 nM by colorimetric coupled enzymatic analysis relative to control.
Details: not given
The gist of the method: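 AaLpxE-coupled assay: E. coli LpxH 0.1 nM and UDP-DAGn 20 µM (final) in 20 mM Tris-HCl pH 8.0, BSA, 0.02 % Triton X-100, 1 mM MnCl₂, 1 mM DTT, 10 % DMSO; inhibitor pre-incubated with enzyme 10 min, reaction 30 min at 37 °C, EDTA quench, then LpxE 30 min; released phosphate by malachite green at 620 nm vs phosphate standard; triplicate.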
The term inhibition denotes how much of the control response was suppressed. Low readings indicate a response near the control, high ones a response far below the control. In turn, `Cc1cc(C#N)nc(N2CCN(S(=O)(=O)c3ccc(NC(=O)c4cc(CN5CC(CN)C5)cc(NS(C)(=O)=O)c4)cc3)CC2)n1` came in with an inhibition of 89%.
Same read-out and setting: the same measure for `Cc1cc(C#N)nc(N2CCN(S(=O)(=O)c3ccc(NC(=O)c4ccccc4N(C)S(C)(=O)=O)cc3)CC2)n1`: 100%; for `Cc1cc(C#N)nc(N2CCN(S(=O)(=O)c3ccc(NC(=O)c4cc(NS(C)(=O)=O)cc(N5CC(CN)C5)c4)cc3)CC2)n1`: 92%; for `Cc1cc(C#N)nc(N2CCN(S(=O)(=O)c3ccc(NC(=O)c4cc(NS(C)(=O)=O)nc(N5CC(CN)C5)c4)cc3)CC2)n1`: 80%.

A further data set concerns Escherichia coli. Put plainly: Antibacterial activity against wild type Escherichia coli ATCC 25922 incubated for 16 to 20 hrs by Mueller-Hinton broth based two-fold serial dilution method. The class given is functional. To be noted: time 16-20 hrs.
A word on the MIC: it is the lowest concentration found to suppress growth. On to `Cc1cc(C#N)nc(N2CCN(S(=O)(=O)c3ccc(NC(=O)c4cc(CN5CC(CN)C5)cc(NS(C)(=O)=O)c4)cc3)CC2)n1`, for which it took 16 µg/mL (≈ 24.5 µM) to inhibit growth (MIC).
The same measure, in the same setting: the same measure for `Cc1cc(C#N)nc(N2CCN(S(=O)(=O)c3ccc(NC(=O)c4ccccc4N(C)S(C)(=O)=O)cc3)CC2)n1`: 2 µg/mL (≈ 3.51 µM).
Still for that read-out and setting: the same measure for `Cc1cc(C#N)nc(N2CCN(S(=O)(=O)c3ccc(NC(=O)c4cc(NS(C)(=O)=O)cc(N5CC(CN)C5)c4)cc3)CC2)n1`: 64 µg/mL (≈ 100 µM).
For `Cc1cc(C#N)nc(N2CCN(S(=O)(=O)c3ccc(NC(=O)c4cc(NS(C)(=O)=O)nc(N5CC(CN)C5)c4)cc3)CC2)n1`, 8 µg/mL (≈ 12.5 µM) was the least that counted as inhibitory (MIC).

Another data set has as its system Escherichia coli. Put plainly: Antibacterial activity against efflux pump-deficient delta tolC Escherichia coli ATCC 25922 assessed as bacterial growth inhibition incubated for 16 to 20 hrs by Mueller-Hinton broth based two-fold serial dilution method. As to conditions: time 16-20 hrs. In kind it is functional.
Take `Cc1cc(C#N)nc(N2CCN(S(=O)(=O)c3ccc(NC(=O)c4cc(CN5CC(CN)C5)cc(NS(C)(=O)=O)c4)cc3)CC2)n1`: the MIC was 0.25 µg/mL (≈ 0.382 µM).
Same read-out and setting: for `Cc1cc(C#N)nc(N2CCN(S(=O)(=O)c3ccc(NC(=O)c4ccccc4N(C)S(C)(=O)=O)cc3)CC2)n1` the value was no more than 0.125 µg/mL.
The same measure, in the same setting: the same measure for `Cc1cc(C#N)nc(N2CCN(S(=O)(=O)c3ccc(NC(=O)c4cc(NS(C)(=O)=O)cc(N5CC(CN)C5)c4)cc3)CC2)n1`: 0.25 µg/mL (≈ 0.391 µM).
As to `Cc1cc(C#N)nc(N2CCN(S(=O)(=O)c3ccc(NC(=O)c4cc(NS(C)(=O)=O)nc(N5CC(CN)C5)c4)cc3)CC2)n1`, the minimal inhibitory concentration (MIC) is 0.5 µg/mL (≈ 0.78 µM).

Tested on in the next data set: not listed separately
Put plainly: Hemolysis activity in human RBC cells assessed as effect on hemolysis relative to control. The class given is toxicity, cell-based, Erythrocyte. As to conditions: human red blood cells, read-out: Activity.
In the case of `Cc1cc(C#N)nc(N2CCN(S(=O)(=O)c3ccc(NC(=O)c4cc(CN5CC(CN)C5)cc(NS(C)(=O)=O)c4)cc3)CC2)n1`, the hemolysis was found to be 0.06%.
As for `Cc1cc(C#N)nc(N2CCN(S(=O)(=O)c3ccc(NC(=O)c4ccccc4N(C)S(C)(=O)=O)cc3)CC2)n1`, the hemolysis was determined as 0.05%.
On the same count and under the same terms, for `Cc1cc(C#N)nc(N2CCN(S(=O)(=O)c3ccc(NC(=O)c4cc(NS(C)(=O)=O)cc(N5CC(CN)C5)c4)cc3)CC2)n1` the value was 0.12%; for `Cc1cc(C#N)nc(N2CCN(S(=O)(=O)c3ccc(NC(=O)c4cc(NS(C)(=O)=O)nc(N5CC(CN)C5)c4)cc3)CC2)n1`, 0.12%.

Tested on in a further data set: not listed separately
Nature of the data set: Cytotoxicity against human HepG2 cells assessed as inhibition of cells incubated for 72 hrs by fluorometric microculture analysis. The class given is toxicity, cell-based.
Details: not given
The gist of the method: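 HepG2 (mycoplasma-free, ≤20 passages, DMEM + 10 % FBS + pen/strep) seeded 4000/well, cultured overnight, then exposed 72 h at 37 °C, 5 % CO₂ to nine two-fold dilutions in duplicate, top 100 µM. Viability by fluorescein diacetate hydrolysis (0.5 µg/ml FDA, 50 min, ex 475/em 520 nm); survival index vs control; IC50 by non-linear regression of log concentration-effect curves. Bortezomib 2 µM positive control.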
One may read the IC50 as the midpoint of a concentration-inhibition curve. For `Cc1cc(C#N)nc(N2CCN(S(=O)(=O)c3ccc(NC(=O)c4ccccc4N(C)S(C)(=O)=O)cc3)CC2)n1`, the half-maximal inhibitory concentration (IC50) at 72 h came to 29 µM.
In the case of `Cc1cc(C#N)nc(N2CCN(S(=O)(=O)c3ccc(NC(=O)c4cc(NS(C)(=O)=O)cc(N5CC(CN)C5)c4)cc3)CC2)n1`, the IC50 at 72 h is greater than 100 µM.
Consider `Cc1cc(C#N)nc(N2CCN(S(=O)(=O)c3ccc(NC(=O)c4cc(NS(C)(=O)=O)nc(N5CC(CN)C5)c4)cc3)CC2)n1`, for which the IC50 at 72 h is greater than 100 µM.

The target of the next data set is T1, hERG (KCNH2) (Homo sapiens, UniProt Q12809). Put plainly: Inhibition of hERG expressed in CHO cells at 10 uM by automated patch clamp analysis relative to control. In kind it is toxicity, cell-based. As to conditions: CHO cells that express hERG. The gist of the method:
(§1)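 Stably expressing CHO-KV11.1 cells, automated whole-cell population patch clamp (10 cells) at 22 °C; vehicle baseline (0.43 % DMSO) then two cumulatively rising concentrations, 30 s exposure. Holding −80 mV, steps in 10 mV increments to 50 mV for 5 s, tail current at −50 mV (peak in first 90 ms, leak-subtracted); protocol every 150 s; triplicate, mean ± SEM.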
(The hERG channel carries a current that helps repolarise heart muscle cells.)
Turning to `Cc1cc(C#N)nc(N2CCN(S(=O)(=O)c3ccc(NC(=O)c4cc(CN5CC(CN)C5)cc(NS(C)(=O)=O)c4)cc3)CC2)n1`, the inhibition at 10 µM came out at 4%.
`Cc1cc(C#N)nc(N2CCN(S(=O)(=O)c3ccc(NC(=O)c4ccccc4N(C)S(C)(=O)=O)cc3)CC2)n1` displayed an inhibition at 10 µM of 14%.
On the same count and under the same terms, for `Cc1cc(C#N)nc(N2CCN(S(=O)(=O)c3ccc(NC(=O)c4cc(NS(C)(=O)=O)cc(N5CC(CN)C5)c4)cc3)CC2)n1` the value was 5%; for `Cc1cc(C#N)nc(N2CCN(S(=O)(=O)c3ccc(NC(=O)c4cc(NS(C)(=O)=O)nc(N5CC(CN)C5)c4)cc3)CC2)n1`, 1%.

Another data set addresses T1, hERG (KCNH2). Put plainly: Inhibition of hERG expressed in CHO cells at 30 uM by automated patch clamp analysis relative to control. The class given is toxicity, cell-based. To be noted: CHO cells that express hERG. The gist of the method:
as §1
For the molecule `Cc1cc(C#N)nc(N2CCN(S(=O)(=O)c3ccc(NC(=O)c4cc(CN5CC(CN)C5)cc(NS(C)(=O)=O)c4)cc3)CC2)n1`, the inhibition at 30 µM was 7%.
Consider `Cc1cc(C#N)nc(N2CCN(S(=O)(=O)c3ccc(NC(=O)c4ccccc4N(C)S(C)(=O)=O)cc3)CC2)n1`, for which the inhibition at 30 µM stood at 24%.
Take `Cc1cc(C#N)nc(N2CCN(S(=O)(=O)c3ccc(NC(=O)c4cc(NS(C)(=O)=O)cc(N5CC(CN)C5)c4)cc3)CC2)n1`: the inhibition at 30 µM turned out to be 9%.
Same read-out and setting: for `Cc1cc(C#N)nc(N2CCN(S(=O)(=O)c3ccc(NC(=O)c4cc(NS(C)(=O)=O)nc(N5CC(CN)C5)c4)cc3)CC2)n1` the value was 0%.

For the next data set, the system named is Klebsiella pneumoniae. Nature of the data set: Antibacterial activity against wild type Klebsiella pneumoniae ATCC 13883 assessed as of bacterial growth incubated for 16 to 20 hrs by Mueller-Hinton broth based two-fold serial dilution method.
Details: not given
As to `Cc1cc(C#N)nc(N2CCN(S(=O)(=O)c3ccc(NC(=O)c4cc(CN5CC(CN)C5)cc(NS(C)(=O)=O)c4)cc3)CC2)n1`, the minimum inhibitory concentration (MIC) amounted to 4 µg/mL (≈ 6.12 µM).
On to `Cc1cc(C#N)nc(N2CCN(S(=O)(=O)c3ccc(NC(=O)c4ccccc4N(C)S(C)(=O)=O)cc3)CC2)n1`, for which the minimal inhibitory concentration (MIC) is 2 µg/mL (≈ 3.51 µM).
Take `Cc1cc(C#N)nc(N2CCN(S(=O)(=O)c3ccc(NC(=O)c4cc(NS(C)(=O)=O)cc(N5CC(CN)C5)c4)cc3)CC2)n1`: the MIC stood at 32 µg/mL (≈ 50 µM).
Same read-out and setting: for `Cc1cc(C#N)nc(N2CCN(S(=O)(=O)c3ccc(NC(=O)c4cc(NS(C)(=O)=O)nc(N5CC(CN)C5)c4)cc3)CC2)n1` the value was 4 µg/mL (≈ 6.24 µM).
